The source made the active and inactive calls. The rule behind the calls is not given here.
What was measured:
Substance-P receptor = Substance-P receptor (Homo sapiens, UniProt P25103); assay: Displacement of [3H]SP from human NK1 receptor expressed in CHO cells by liquid scintillation counting; type: cell-based
Meriones unguiculatus [1] = assay: Inhibition of GR73632-induced foot tapping in orally dosed Mongolian gerbil after 1 hr; type: functional; settings: po, read-out: ID50 (the source's name)
Summary of the method: (§1)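 GR73632 (3 pmol/5 μL) injected icv into the lateral ventricle of Mongolian gerbils; after 1 min recovery, hind foot tapping timed for 3 min (max 180 s). Oral compound or vehicle (10 mL/kg) given 1, 4, 8 or 24 h beforehand, at least seven animals per group.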

Meriones unguiculatus [2] = assay: Inhibition of GR73632-induced foot tapping in orally dosed Mongolian gerbil after 4 hrs; type: functional; settings: po, read-out: ID50 (the source's name); summary of the method: as §1
Meriones unguiculatus [3] = assay: Inhibition of GR73632-induced foot tapping in orally dosed Mongolian gerbil after 24 hrs; type: functional; settings: po, read-out: ID50 (the source's name); summary of the method: as §1
[4] = Half life in rat at 1 mg/kg, iv and po; type: ADME, organism-based; set-up: dose 1 mg/kg, route oral; settings: in vivo
Summary of the method: (§2)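 Rats (n = 6) were dosed at 1 mg/kg iv bolus and po by gavage. Serial blood sampling; plasma obtained by centrifugation, then protein precipitation and HPLC-MS/MS quantitation. PK parameters calculated from plasma concentrations.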

Meriones unguiculatus [5] = assay: Antidepressant activity against po dosed Mongolian gerbil assessed as increase in social interaction time; type: functional, organism-based
Summary of the method: (§3)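 Pairs of unfamiliar male Mongolian gerbils (50-70 g), matched for treatment, placed in arena centre; active social interaction (sniffing, following, partner grooming, wrestling) scored for 5 min. Dosing 1 h before test, po at 0.1, 0.3 and 1.0 mg/kg (10 mL/kg), randomized, 10 animals per group. One-way ANOVA with Dunnett's test or paired t test versus vehicle.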

[6] = Bioavailability in dog at 0.5 mg/kg, iv; type: ADME, organism-based, Canis lupus familiaris; settings: in vivo
Summary of the method: (§4)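 Dog (n = 6), cynomolgus monkey (n = 3) and marmoset (n = 3) received an iv bolus at 0.5 mg/kg and po gavage at 1 mg/kg. Serial blood samples taken, spun to plasma, and assayed after protein precipitation by HPLC-MS/MS; parameters derived from plasma concentrations.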

Meriones unguiculatus [7] = assay: Inhibition of GR73632-induced foot tapping in orally dosed Mongolian gerbil after 8 hrs; type: functional; settings: po, read-out: ID50 (the source's name); summary of the method: as §1
[8] = Oral bioavailability in rat at 1 mg/kg; type: ADME, organism-based; settings: in vivo; summary of the method: as §2
[9] = Half life in marmoset at 1 mg/kg, iv; type: ADME, organism-based, Callithrix jacchus; set-up: dose 1 mg/kg, route intravenous; settings: in vivo
[10] = Plasma clearance in mouse at 2 mg/kg, po; type: ADME, organism-based; set-up: dose 2 mg/kg, route oral
[11] = Oral bioavailability in mouse at 2 mg/kg; type: ADME, organism-based; settings: in vivo
Summary of the method: (§5)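 Mice given 1 mg/kg iv and 2 mg/kg po using a composite design, three animals per time point (n = 21 per arm). Blood collected at nominal times, plasma prepared by centrifugation and analysed by protein precipitation plus HPLC-MS/MS; parameters derived from plasma concentrations.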

[12] = Half life in dog at 0.5 mg/kg, iv; type: ADME, organism-based, Canis lupus familiaris; set-up: dose 0.5 mg/kg, route intravenous; settings: in vivo; summary of the method: as §4
Rattus norvegicus = assay: Volume of distribution at steady state in rat at 1 mg/kg, iv and po; type: ADME, organism-based; set-up: dose 1 mg/kg, route oral; settings: in vivo; summary of the method: as §2
[13] = Binding affinity to calcium channel L type dihydropyridine binding site
[14] = Binding affinity to calcium channel L type benzodiazepine binding site
[15] = Plasma clearance in dog at 0.5 mg/kg, iv; type: ADME, organism-based, Canis lupus familiaris; set-up: dose 0.5 mg/kg, route intravenous; summary of the method: as §4
Mus musculus = assay: Volume of distribution at steady state in mouse at 2 mg/kg, po; type: ADME, organism-based; set-up: dose 2 mg/kg, route oral; settings: in vivo
[16] = Bioavailability in marmoset at 1 mg/kg, iv; type: ADME, organism-based, Callithrix jacchus; settings: in vivo
[17] = Volume of distribution at steady state in marmoset at 1 mg/kg, iv; type: ADME, organism-based, Callithrix jacchus; set-up: dose 1 mg/kg, route intravenous; settings: in vivo, read-out: Vdss
[18] = Plasma clearance in cynomolgus monkey at 1 mg/kg, iv; type: ADME, organism-based, Macaca fascicularis; set-up: dose 1 mg/kg, route intravenous
[19] = Binding affinity to sodium channel site 2
Meriones unguiculatus [20] = assay: Toxicity in Mongolian gerbil assessed as abnormal behavior at 0.3 to 1 mg/kg, po; type: organism-based; set-up: dose 0.3-1 mg/kg, route oral; settings: in vivo
Summary of the method: (§6)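 Gerbil social interaction arena, po dosing 1 h pretest (0.1, 0.3, 1.0 mg/kg; 10 mL/kg; 10 per group). Abnormal behaviours noted during the 5 min session; sedation checked as locomotor activity scored by line crossing. Compared with vehicle by one-way ANOVA plus Dunnett's test or paired t test.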

[21] = Volume of distribution at steady state in cynomolgus monkey at 1 mg/kg, iv; type: ADME, organism-based, Macaca fascicularis; set-up: dose 1 mg/kg, route intravenous; settings: in vivo, read-out: Vdss
[22] = Half life in mouse at 2 mg/kg, po; type: ADME, organism-based; set-up: dose 2 mg/kg, route oral; settings: in vivo; summary of the method: as §5
[23] = Volume of distribution at steady state in dog at 0.5 mg/kg, iv; type: ADME, organism-based, Canis lupus familiaris; set-up: dose 0.5 mg/kg, route intravenous; settings: in vivo, read-out: Vdss; summary of the method: as §4
Meriones unguiculatus [24] = assay: Antidepressant activity against Mongolian gerbil assessed as increase in social interaction time at 0.3 to 1 mg/kg, po; type: functional, organism-based; summary of the method: as §3
Meriones unguiculatus [25] = assay: Antidepressant activity against po dosed Mongolian gerbil assessed as increase in social interaction time at 1 mg/kg, po (Rbv = 19+/-1.2seconds); type: functional; summary of the method: as §3
Meriones unguiculatus [26] = assay: Toxicity in Mongolian gerbil assessed as locomotor activity at 1 mg/kg, po; type: functional, organism-based; set-up: dose 1 mg/kg; summary of the method: as §6
[27] = Plasma clearance in marmoset at 1 mg/kg, iv; type: ADME, organism-based, Callithrix jacchus; set-up: dose 1 mg/kg, route intravenous
Meriones unguiculatus [28] = assay: Inhibition of GR73632-induced foot tapping in sc dosed Mongolian gerbil after 1 hr; type: functional; settings: read-out: ID50 (the source's name)
Summary of the method: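 Gerbil foot tapping model: icv GR73632 3 pmol/5 μL into the lateral ventricle, tapping recorded for 3 min after 1 min recovery. Compound given sc 1 h before agonist, seven animals per group.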

[29] = Half life […] cynomolgus monkey at 1 mg/kg, iv; type: ADME, organism-based, Macaca fascicularis; set-up: dose 1 mg/kg, route intravenous; settings: in vivo
[30] = Bioavailability in cynomolgus monkey at 1 mg/kg, iv; type: ADME, organism-based, Macaca fascicularis; settings: in vivo
[31] = biological target: Sigma non-opioid intracellular receptor 1 (Homo sapiens, UniProt Q99720); assay: Binding affinity to sigma 1 receptor
Sequence of Sigma non-opioid intracellular receptor 1 (Q99720 whole entry): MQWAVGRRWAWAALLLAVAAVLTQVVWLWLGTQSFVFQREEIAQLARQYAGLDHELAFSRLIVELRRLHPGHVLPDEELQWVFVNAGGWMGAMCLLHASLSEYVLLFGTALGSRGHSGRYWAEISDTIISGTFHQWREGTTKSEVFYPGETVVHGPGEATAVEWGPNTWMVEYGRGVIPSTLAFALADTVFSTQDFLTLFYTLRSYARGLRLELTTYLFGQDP

Sequence of Substance-P receptor (P25103 whole entry): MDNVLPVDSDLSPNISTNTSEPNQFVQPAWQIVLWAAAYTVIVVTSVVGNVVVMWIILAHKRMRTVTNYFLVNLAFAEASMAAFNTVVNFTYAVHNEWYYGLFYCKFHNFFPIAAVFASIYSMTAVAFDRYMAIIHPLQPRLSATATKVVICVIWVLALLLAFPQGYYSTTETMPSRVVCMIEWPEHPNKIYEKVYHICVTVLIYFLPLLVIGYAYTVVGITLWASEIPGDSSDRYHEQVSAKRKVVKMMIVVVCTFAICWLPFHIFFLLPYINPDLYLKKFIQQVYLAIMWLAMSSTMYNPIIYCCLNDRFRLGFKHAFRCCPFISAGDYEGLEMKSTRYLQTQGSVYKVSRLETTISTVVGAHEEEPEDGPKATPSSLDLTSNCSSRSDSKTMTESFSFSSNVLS

With `Cc1cc(F)ccc1[C@H]1C[C@@H](N(C)C)CCN1C(=O)N(C)Cc1cc(C(F)(F)F)cc(C(F)(F)F)c1` the Ki (Substance-P receptor) was 0.0794 nM and the ED50 (Meriones unguiculatus [1]) was 0.26 mg/kg.

`Cc1cc(F)ccc1[C@H]1C[C@@H](N(C)C)CCN1C(=O)N(C)[C@H](C)c1cc(C(F)(F)F)cc(C(F)(F)F)c1` gave a Ki (Substance-P receptor) of 0.24 nM and an ED50 (Meriones unguiculatus [1]) of 0.9 mg/kg.

Work on `Cc1cc(F)ccc1[C@H]1C[C@H](N(C)C)CCN1C(=O)N(C)[C@H](C)c1cc(C(F)(F)F)cc(C(F)(F)F)c1` yielded a Ki (Substance-P receptor) of 0.933 nM.

With `Cc1cc(F)ccc1[C@H]1C[C@@H](N2CCC2)CCN1C(=O)N(C)Cc1cc(C(F)(F)F)cc(C(F)(F)F)c1` the ED50 (Meriones unguiculatus [2]) was 0.13 mg/kg and the Ki (Substance-P receptor) was 0.0813 nM.

Compound `Cc1cc(F)ccc1[C@H]1C[C@@H](N2CCC2)CCN1C(=O)N(C)[C@H](C)c1cc(C(F)(F)F)cc(C(F)(F)F)c1` has a Ki (Substance-P receptor) of 0.178 nM.

`Cc1cc(F)ccc1[C@H]1C[C@H](N2CCC2)CCN1C(=O)N(C)[C@H](C)c1cc(C(F)(F)F)cc(C(F)(F)F)c1` showed a Ki (Substance-P receptor) of 0.646 nM.

`Cc1cc(F)ccc1[C@H]1C[C@@H](N2CCCC2)CCN1C(=O)N(C)Cc1cc(C(F)(F)F)cc(C(F)(F)F)c1` gave a Ki (Substance-P receptor) of 0.275 nM and an ED50 (Meriones unguiculatus [1]) of 0.3 mg/kg.

For `Cc1cc(F)ccc1[C@H]1C[C@@H](N2CCCC2)CCN1C(=O)N(C)[C@H](C)c1cc(C(F)(F)F)cc(C(F)(F)F)c1`, the Ki (Substance-P receptor) was 0.141 nM and the ED50 (Meriones unguiculatus [1]) was 0.92 mg/kg.

`Cc1cc(F)ccc1[C@H]1C[C@H](N2CCCC2)CCN1C(=O)N(C)[C@H](C)c1cc(C(F)(F)F)cc(C(F)(F)F)c1` showed an ED50 (Meriones unguiculatus [2]) greater than 1 mg/kg and a Ki (Substance-P receptor) of 0.2 nM.

`CC(=O)N1CCN([C@H]2CCN(C(=O)N(C)Cc3cc(C(F)(F)F)cc(C(F)(F)F)c3)[C@@H](c3ccc(F)cc3C)C2)CC1` showed a Ki (Substance-P receptor) of 0.117 nM and an ED50 (Meriones unguiculatus [1]) of 0.09 mg/kg.

For `CC(=O)N1CCN([C@@H]2CCN(C(=O)N(C)[C@H](C)c3cc(C(F)(F)F)cc(C(F)(F)F)c3)[C@@H](c3ccc(F)cc3C)C2)CC1`, the ED50 (Meriones unguiculatus [1]) was greater than 0.3 mg/kg.

Compound `CN[C@H]1CCN(C(=O)N(C)Cc2cc(C(F)(F)F)cc(C(F)(F)F)c2)[C@@H](c2ccc(F)cc2C)C1` has a Ki (Substance-P receptor) of 0.2 nM.

Compound `Cc1cc(F)ccc1[C@H]1C[C@@H](NC2CC2)CCN1C(=O)N(C)[C@H](C)c1cc(C(F)(F)F)cc(C(F)(F)F)c1` has an ED50 (Meriones unguiculatus [2]) of 0.39 mg/kg and a Ki (Substance-P receptor) of 0.324 nM.

`Cc1cc(F)ccc1[C@H]1C[C@@H](NC2CCC2)CCN1C(=O)N(C)[C@H](C)c1cc(C(F)(F)F)cc(C(F)(F)F)c1` showed a Ki (Substance-P receptor) of 0.17 nM.

`COCCN[C@H]1CCN(C(=O)N(C)[C@H](C)c2cc(C(F)(F)F)cc(C(F)(F)F)c2)[C@@H](c2ccc(F)cc2C)C1` showed a Ki (Substance-P receptor) of 0.209 nM.

In the case of `CC(=O)N1CCN([C@H]2CCN(C(=O)N(C)[C@H](C)c3cc(C(F)(F)F)cc(C(F)(F)F)c3)[C@@H](c3ccc(F)cc3C)C2)CC1` [CASOPITANT], the ED50 (Meriones unguiculatus [3]) is reported as 1.1 mg/kg, the half-life [4] is reported as 1.8 h and the Activity (Meriones unguiculatus [5]) is reported as “Dose-dependent effect”. The bioavailability [6] was 34%, the ED50 (Meriones unguiculatus [7]) was 0.19 mg/kg and the bioavailability [8] was 8%. It also gave a half-life [9] of 1.7 h, a CL/F [10] of 120 mL/min/kg and a bioavailability [11] of 21%. For the same compound, the half-life [12] was 4.5 h, the Vdss (Rattus norvegicus) was 3.2 L/kg and the Ki [13] was 6580 nM. The Ki [14] was 8780 nM, the clearance [15] was 10 mL/min/kg and the Vdss (Mus musculus) was 4 L/kg. The bioavailability [16] was 14%, the Vd [17] was 3.1 L/kg and the clearance [18] was 26 mL/min/kg. For the same compound, the Ki [19] was 4220 nM, the Activity (Meriones unguiculatus [20]) was “Non-toxic” and the Vd [21] was 3 L/kg. The half-life [22] was 1.1 h, the Vd [23] was 1.9 L/kg and the Activity (Meriones unguiculatus [24]) was “Active”. The Time (Meriones unguiculatus [25]) was 36.6 s, the Activity (Meriones unguiculatus [26]) was “Not toxic” and the clearance [27] was 29 mL/min/kg. For the same compound, the ED50 (Meriones unguiculatus [28]) was 0.05 mg/kg, the half-life [29] was 2.1 h and the bioavailability [30] was 8%. The ED50 (Meriones unguiculatus [1]) was 0.08 mg/kg and the Ki [31] was 2980 nM.

Work on `Cc1cc(F)ccc1[C@H]1CNCCN1C(=O)N(C)[C@H](C)c1cc(C(F)(F)F)cc(C(F)(F)F)c1` [VESTIPITANT] yielded an ED50 (Meriones unguiculatus [1]) of 0.014 mg/kg.

Reference: ChEMBL document CHEMBL1671781, “Discovery and biological characterization of (2R,4S)-1'-acetyl-N-{(1R)-1-[3,5-bis(trifluoromethyl)phenyl]ethyl}-2-(4-fluoro-2-methylphenyl)-N-methyl-4,4'-bipiperidine-1-carboxamide as a new potent and selective neurokinin 1 (NK1) receptor antagonist clinical candidate” (J Med Chem, 2011)
